Measured values published in ChEMBL document CHEMBL1158118, “Decaspirones F-I, bioactive secondary metabolites from the saprophytic fungus Helicoma viridis” (2006).
The source made the active and inactive calls. No cut-off for these calls is given here.

Legend:
Pseudomonas aeruginosa = test: Antibacterial activity against […] Pseudomonas aeruginosa ATCC 27853 at 100 ug/disk by standard disk assay; type: functional; conditions: read-out: IZ
Outline: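 Disk diffusion on agar; compounds loaded onto 6 mm paper disks at 100 µg/disk and placed on the plate surface. Plates incubated at 37 °C for 24 h, then zone of inhibition recorded in mm. Ciprofloxacin at 100 µg/disk served as reference.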

Staphylococcus aureus = test: Antibacterial activity against Staphylococcus aureus ATCC 6538 at 100 ug/disk by standard disk assay; type: functional, organism-based
Outline: (§1)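 Test compound loaded onto 6 mm paper disks at 100 µg/disk and laid on the agar surface. Plates incubated at 37 °C for 24 h, then scored for a zone of inhibition.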

Streptococcus mutans = test: Antibacterial activity against Streptococcus mutans ATCC 25175 at 100 ug/disk by standard disk assay; type: functional, organism-based; outline: as §1
Enterococcus faecalis = test: Antibacterial activity against Enterococcus faecalis ATCC 19433 at 100 ug/disk by standard disk assay; type: functional, organism-based; outline: as §1
Micrococcus luteus = test: Antibacterial activity against Sarcina lutea CMCC B28001 at 100 ug/disk by standard disk assay; type: functional, organism-based; outline: as §1
Geotrichum candidum = test: Antifungal activity against Geotrichum candidum AS2.498 at 100 ug/disk by standard disk assay; type: functional, organism-based
Outline: (§2)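 Paper disks (6 mm diameter) carrying 100 µg of test compound placed on the agar surface. Plates kept at 25 °C for 48 h and checked for a zone of inhibition.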

Candida albicans = test: Antifungal activity against Candida albicans ATCC 10231 at 100 ug/disk by standard disk assay; type: functional, organism-based; outline: as §2
Aspergillus fumigatus = test: Antifungal activity against Aspergillus fumigatus ATCC 10894 at 100 ug/disk by standard disk assay; type: functional, organism-based; outline: as §2
Lactococcus lactis = test: Antibacterial activity against Lactococcus lactis PCM 2379 at 100 ug/disk by standard disk assay; type: functional; conditions: read-out: IZ; outline: as §1

O=C(O)c1cn(C2CC2)c2cc(N3CCNCC3)c(F)cc2c1=O [CIPROFLOXACIN]
zone of inhibition at 100 µg/disc (Pseudomonas aeruginosa): 22 mm

O[C@@H]1C=C[C@H](O)[C@@H]2[C@@H]1C1(C=C[C@@H]2O)Oc2cccc3cccc(c23)O1 [DECASPIRONE F]
zone of inhibition at 100 µg/disc (Pseudomonas aeruginosa): 8 mm
Activity (Staphylococcus aureus): inactive
Activity (Streptococcus mutans): inactive
Activity (Enterococcus faecalis): inactive
Activity (Micrococcus luteus): inactive
Activity (Geotrichum candidum): inactive
Activity (Candida albicans): inactive
Activity (Aspergillus fumigatus): inactive

O=C1CC[C@@H](O)[C@@H]2[C@@H]1[C@@H](O)C=CC21Oc2cccc3cccc(c23)O1 [DECASPIRONE G]
zone of inhibition at 100 µg/disc (Pseudomonas aeruginosa): 8 mm
zone of inhibition at 100 µg/disc (Lactococcus lactis): 12 mm
Activity (Staphylococcus aureus): inactive
Activity (Streptococcus mutans): inactive
Activity (Enterococcus faecalis): inactive
Activity (Micrococcus luteus): inactive
Activity (Geotrichum candidum): inactive
Activity (Candida albicans): inactive
Activity (Aspergillus fumigatus): inactive

O[C@H]1[C@@H]2[C@H]([C@@H](O)C=CC23Oc2cccc4cccc(c24)O3)[C@@H](O)C[C@@H]1O [DECASPIRONE H]
zone of inhibition at 100 µg/disc (Pseudomonas aeruginosa): 8 mm
Activity (Staphylococcus aureus): inactive
Activity (Streptococcus mutans): inactive
Activity (Enterococcus faecalis): inactive
Activity (Micrococcus luteus): inactive
Activity (Geotrichum candidum): inactive
Activity (Candida albicans): inactive
Activity (Aspergillus fumigatus): inactive

O=C1CCC(O)c2c(Oc3cccc4cccc(O)c34)cccc21 (centres undefined) [DECASPIRONE I]
zone of inhibition at 100 µg/disc (Pseudomonas aeruginosa): 8 mm
Activity (Staphylococcus aureus): inactive
Activity (Streptococcus mutans): inactive
Activity (Enterococcus faecalis): inactive
Activity (Micrococcus luteus): inactive
Activity (Geotrichum candidum): inactive
Activity (Candida albicans): inactive
Activity (Aspergillus fumigatus): inactive
